Only some compounds are listed: those with a hit (about 2.6% of all), similar ones and a draw of the others.
SKN-1 inh = C. elegans SKN-1 inhibition. C. elegans VP596 Pgst-4::GFP/RFP ratio, acrylamide-induced, 24 h. inhibition, % at 21.8 µM. 360,000 compounds, 0.49% hits. AID 624304;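 active means interference check ratio from 0.5 to 1.5 plus GFP to RFP signal ratio inhibition reaching or exceeding a fixed threshold, cut at about 30% in these data, passing the limit was not always enough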
GRK2 inh = blocks RNA aptamer binding to human GRK2. P25098. inhibition of aptamer binding, % at 10 µM. bead flow cytometry, FAM-aptamer displacement from GRK2. 330,000 compounds, 0.59% hits. AID 488847;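 active means inhibition of aptamer binding above 40%, roughly 3 SD of noise, on plates passing a quality check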;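 further: median bead fluorescence of bound FAM aptamer so fluorescent compounds give negative values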
Rce1 inhib = yeast Ras-converting enzyme inhibition; calls only; 290,000 compounds, 0.27% hits; yeast membranes, quenched prenylated peptide cleavage fluorescence; Q03530;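 active means fall in fluorescence gain of 50% or more versus controls, with final raw signal at or below 3038400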
Target sequence (Q03530 whole entry, looked up): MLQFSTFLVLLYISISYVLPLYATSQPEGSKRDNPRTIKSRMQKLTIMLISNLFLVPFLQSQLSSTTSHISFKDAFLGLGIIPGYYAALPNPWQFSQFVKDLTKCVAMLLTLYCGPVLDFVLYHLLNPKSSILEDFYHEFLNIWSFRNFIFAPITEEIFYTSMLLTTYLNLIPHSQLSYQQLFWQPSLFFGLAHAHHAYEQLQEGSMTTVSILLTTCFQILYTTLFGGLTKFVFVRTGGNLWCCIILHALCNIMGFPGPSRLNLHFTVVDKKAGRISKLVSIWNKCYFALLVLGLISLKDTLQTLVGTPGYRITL
Myeloid diff 2 = promotes myeloid progenitor differentiation; 360,000 compounds, 1% hits; ER-HoxA9 myeloid progenitors, lysozyme-GFP differentiation, flow cytometry; calls only at 10 µM;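 active means normalized GFP-positive differentiation at or above the plate's own cutoff, the solvent-only control mean plus 3 SD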;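 further: cells exposed to compound for four days before flow analysis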
T cell HTS = T cell immune modulators affecting CD8 T cell-vesicle binding; 2C CD8+ T cell-vesicle binding, flow cytometry; hits give low values; response (vesicle binding), % at 7 µM; 330,000 compounds, 0.068% hits; AID 2052;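 active means response, share of CD8 T cells binding vesicles, and their 90th percentile fluorescence all below set limits, cut at about 80% in these data, passing the limit was not always enough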;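 further: values below 100% mean blocked vesicle binding to the CD8+ T cells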
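System: murine 2C transgenic CD8+ T lymphocytes; also added: QL9-loaded Drosophila micro-vesicles; times: binding 1.5 h at 37 °C; measured by: flow cytometry, PE anti-B7-1 (FL2) versus Alexa647 anti-CD8 (FL8), PFA-fixed; control set: Peptide-free naked vesicles (low) and QL9 vesicles with 0.7% DMSO vehicle (high)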
Rin1-Abl PPI inh = inhibitors of human Rin1-Abl protein interaction. P00519+Q13671. TR-FRET Rin1/Abl binding, biochemical. inhibition, % at 7.35 µM. 360,000 compounds, 0.4% hits. AID 588664; in the data active means inhibition above about 5%, passing the limit was not always enough
Myeloid diff CP1 = compounds promoting myeloid differentiation; 2,300 compounds, 2% hits; shares compounds with Myeloid diff 2; calls only; ER-HoxA9 myeloid progenitors, GFP/Mac1 double-positive flow;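 active means share of green or green-and-red cells above 9 and 9% in run 1 or 4 and 3% in run 2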
GFP autofluor = compound fluorescence in myeloid differentiation counter-screen; shares compounds with Myeloid diff 2; ER-HoxA9 myeloid progenitors, no estrogen, GFP autofluorescence flow cytometry; vehicle wells 0%, positive control 100%; AID 651707; fluorescence response, % (no concentration beside the values); 2,300 compounds, 7.4% hits;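 active means over 5% cells positive for green fluorescent reporter, or over 2% positive for both it and APC stain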
Large screens that a line does not name were inactive (follow-up assays come after a bar, where shown).

CCNC(=O)COC(=O)c1cc(-c2ccccc2)nn1-c1ccccc1	none
CC(C)=CCN1CCN(Cc2ccc(N3CCNC3=O)cc2)CC1CCO (centres undefined)	none
COCOCCn1cc(CN2CCS(=O)(=O)N(Cc3ccc(-c4ccc(Cl)cc4)cc3)C(CC(C)C)C2=O)nn1 (centres undefined)	Myeloid diff 2 active (no result: GRK2 inh, Rce1 inhib, T cell HTS) | Myeloid diff CP1 inactive | GFP autofluor inactive
CN(CCO)c1ccc2c(c1)OC[C@H](Cc1ccccc1)NS2(=O)=O	none (no result: GRK2 inh, Rce1 inhib, T cell HTS, Rin1-Abl PPI inh)
Cc1cccc(CCNc2nc3ccccc3n3nnnc23)c1	Myeloid diff 2 active | Myeloid diff CP1 inactive | GFP autofluor inactive
CCOC(=O)C1=CC[C@@H](c2ccccc2C(F)(F)F)N(S(=O)(=O)c2ccc(C)cc2)[C@H]1c1ccc(C#N)cc1	none (no result: GRK2 inh, Rce1 inhib, T cell HTS)
S=C1Cc2ccccc2C(c2ccc(Cl)cc2)N1 (centres undefined)	none
CCc1nc2c(OCC(=O)c3ccc(Cl)cc3Cl)cccn2c1N(C)C(=O)c1cccs1	none (no result: GRK2 inh, Rce1 inhib, T cell HTS)
Cc1ccc(Nc2nc(-c3ccccc3)cs2)nc1	none
Cc1ccc2nc(/C(C#N)=C\c3ccc(N4CCOCC4)o3)[nH]c2c1	Myeloid diff 2 active | Myeloid diff CP1 inactive | GFP autofluor 29
COc1ccc(N(C(C)C(=O)Nc2ccc(S(=O)(=O)N3CCCCC3)cc2)S(C)(=O)=O)cc1 (centres undefined)	none
CCCC[C@@H]1CNCCN1CC1(c2ccccc2)CC1	none
C=CCc1cccc(C=Nc2cc(Br)ccc2O)c1O	Myeloid diff 2 active | Myeloid diff CP1 inactive | GFP autofluor inactive
Cc1ccc(Cl)cc1N1CCN(C(=O)C2CCC(=O)N(C3CCCCCC3)C2)CC1 (centres undefined)	Myeloid diff 2 active | Myeloid diff CP1 inactive | GFP autofluor inactive
CCCCc1nn(-c2cc(Cl)ccc2OC)c2c1C(=O)CC(C)(C)C2	none | Myeloid diff CP1 inactive | GFP autofluor inactive
CCC/C=C/c1ccc(CN2C(C(C)C)C(=O)N(Cc3cn(CCC4OCCO4)nn3)CCS2(=O)=O)cc1 (centres undefined)	none (no result: GRK2 inh, Rce1 inhib, T cell HTS) | Myeloid diff CP1 inactive | GFP autofluor inactive
Cc1ccc(S(=O)(=O)Nc2ccc(-c3nnc(SCC#N)n3C)cc2)cc1	Myeloid diff 2 active | Myeloid diff CP1 inactive | GFP autofluor inactive
Cc1ccc([C@H]2C[C@H](n3cc(C4CC4)nn3)[C@@H](O)CN2Cc2cccs2)cc1	none (no result: GRK2 inh, Rce1 inhib, T cell HTS) | Myeloid diff CP1 inactive | GFP autofluor inactive
COc1cc2ccccc2cc1C(=O)Nc1cc(C)ccn1	none (no result: Myeloid diff 2)
COc1ccc(NC(=S)N2CCC3CC2c2c(Cl)cccc23)c(OC)c1 (centres undefined)	Myeloid diff 2 active (no result: GRK2 inh, Rce1 inhib, T cell HTS) | Myeloid diff CP1 active | GFP autofluor inactive
CCCCNC(=O)c1nc(-c2cc3ccccc3[nH]2)oc1-c1cccc(C(F)(F)F)c1	none (no result: GRK2 inh, Rce1 inhib, T cell HTS, Rin1-Abl PPI inh)
Cc1ccc(S(=O)(=O)Nc2ccc(S(=O)(=O)Nc3ncccn3)cc2)cc1	none | Myeloid diff CP1 inactive | GFP autofluor inactive
Cc1cc2nc(/C(C#N)=C\c3ccc(-c4ccccc4C(=O)O)o3)[nH]c2cc1C	none | Myeloid diff CP1 inactive | GFP autofluor inactive
COc1ccc(-c2csc(NC3CCCCC3)n2)c(OC)c1	Myeloid diff 2 active | Myeloid diff CP1 inactive | GFP autofluor inactive
CCNC(=O)c1ccccc1SCC(=O)Nc1ccc(F)cc1	none
O=C(CNC(=O)c1ccccc1Br)NCC(c1ccco1)N1CCCCC1 (centres undefined)	none (no result: GRK2 inh, Rce1 inhib, T cell HTS)
CCN(CCO)c1ncnc2onc(-c3ccc(F)cc3)c12	none
COC(=O)c1ccc(NC(=O)CCS(=O)(=O)c2ccc(Br)s2)cc1	none (no result: Rce1 inhib)
CCOc1cc(N2CCOCC2)c(OCC)cc1NC(=O)[C@H](C)NC(=O)c1ccco1	none
COc1cc(C(=O)N2CCN(C)C(C)C2)ccc1OC1CCN(C(C)=O)CC1 (centres undefined)	none
O=C(O)c1cnn2c(-c3ccccc3)ccnc12	none
CCN(C(=O)CSc1nnc(C(C)N(C)C)n1-c1ccc(F)cc1)C1CCS(=O)(=O)C1 (centres undefined)	none (no result: Rce1 inhib)
CC(=O)C1C(c2ccc(F)c(F)c2)NC(=O)NC1(O)C(F)(F)F (centres undefined)	none (no result: T cell HTS) | Myeloid diff CP1 inactive | GFP autofluor inactive
O=C(Cc1n[nH]c(=O)c2ccccc12)Nc1cccc(S(=O)(=O)N2CCCCCC2)c1	none (no result: Rce1 inhib)
CCOc1ccccc1Nc1nc2ccc(C)cc2n2cnnc12	Myeloid diff 2 active (no result: GRK2 inh, T cell HTS) | Myeloid diff CP1 active | GFP autofluor inactive
O=C(COc1ccc(S(=O)(=O)N2CCCCC2)cc1)Nc1ccccc1F	none
COc1cccc(C2CC(c3ccccc3)=NN2S(=O)(=O)c2ccc(C)cc2)c1OC (centres undefined)	Myeloid diff 2 active | Myeloid diff CP1 inactive | GFP autofluor 93
Cc1ccsc1CN(C)CC(=O)NCC(=O)Nc1ccc(F)c(F)c1F	Myeloid diff 2 active (no result: Rce1 inhib) | Myeloid diff CP1 inactive | GFP autofluor inactive
CC(=O)N1CN(C2CCCC2)Cc2c1sc1c2CCCC1	none | Myeloid diff CP1 inactive | GFP autofluor inactive
CC1(C)CC(=O)C/C(=N/NC(=O)c2ccc(-c3ccccc3)cc2)C1	Myeloid diff 2 active | Myeloid diff CP1 inactive | GFP autofluor 5.2
O=C(NCc1cccnc1)NC1(C(F)(F)F)Oc2ccccc2O1	Myeloid diff 2 active | Myeloid diff CP1 inactive | GFP autofluor inactive
COc1cccc(-c2c(-c3cc(OC)cc(OC)c3)n(C)c3ccc(-c4cnc(OC)nc4)cc23)c1	none (no result: Rce1 inhib)
O=C(O)c1cccc2c1C(=O)c1ccc(-c3ccc(F)cc3F)cc1S2(=O)=O	none (no result: Rce1 inhib)
O=C1CC(=Nc2ccc([N+](=O)[O-])cc2)NN1c1c(Cl)cc(Cl)cc1Cl	none (no result: GRK2 inh, Rce1 inhib, T cell HTS)
COc1ccc(Cn2c(=O)oc3ccccc32)cc1OC	none (no result: GRK2 inh, Rce1 inhib, T cell HTS)
CN(C)c1ccc(NC(=O)CN2CCC(O)(c3ccccc3)CC2)cc1	none | Myeloid diff CP1 inactive | GFP autofluor inactive
CCn1cc(CN2CCC(C(=O)Nc3cccc(-c4cccc(F)c4)c3)CC2)cn1	none
COc1ccc(OCCCC(=O)Nc2cc(S(=O)(=O)N3CCCCC3)ccc2OC)cc1	none (no result: Rce1 inhib)
COC(=O)CCCCCN1C(=O)NC(c2ccccc2)C(C(=O)OCc2ccccc2)=C1C (centres undefined)	none (no result: GRK2 inh, T cell HTS) | Myeloid diff CP1 inactive | GFP autofluor inactive
CCCCOC(=O)C1=C(C)NC(=O)NC1c1ccc([N+](=O)[O-])s1 (centres undefined)	Myeloid diff 2 active | Myeloid diff CP1 inactive | GFP autofluor inactive
Cc1c(C(=O)OC(C)C)[nH]c2c1C(=O)CC(C)(C)C2	Myeloid diff 2 active | Myeloid diff CP1 inactive | GFP autofluor inactive
COc1ccccc1CC1(C)NC(=O)N(CC(=O)N2CC(C)OC(C)C2)C1=O (centres undefined)	none (no result: Rce1 inhib) | Myeloid diff CP1 inactive | GFP autofluor inactive
Cc1ccc(CNC(=O)C2CCN(c3nnc(N4CCCC4=O)s3)CC2)cc1	none
OCCN(Cc1ccccc1)Cc1ccc(F)c(F)c1	none | Myeloid diff CP1 inactive | GFP autofluor inactive
CC1CC(C)CN(CCCNC(=O)CCC(=O)N2CCOc3ccccc32)C1 (centres undefined)	none | Myeloid diff CP1 inactive | GFP autofluor inactive

From PubChem
